Test results reported in ChEMBL document CHEMBL1177873, “Synthesis and evaluation of some new benzothiazole derivatives as potential antimicrobial agents” (Eur J Med Chem, 2010).
≈ marks a conversion by molar mass, not a printed value. Calls of active or inactive are those of the source. The rule behind the calls is not given here.

Key:
[1] = tested on: Streptomyces griseus; test: Antibacterial activity against Streptomyces griseus MTCC 1540 after 24 hrs; assay type: functional; settings: MTCC 1540, 24 h
Procedure, shortened: (§1)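 MIC was taken as the lowest concentration giving 100% growth inhibition relative to a drug-free control, after 24 h at 37 °C in nutrient agar. Compounds were dissolved in DMF, and ciprofloxacin was the reference.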

[2] = tested on: Bacillus subtilis; test: Antibacterial activity against Bacillus subtilis MTCC 441 at 1 ug/ml after 24 hrs by cup-plate method; assay type: functional, organism-based
Procedure, shortened: (§2)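 Cup-plate diffusion in nutrient agar, incubated 24 h at 37 °C. Compounds dissolved in DMF and tested at the single concentration given in the line. DMF served as the solvent control and ciprofloxacin as the reference standard. Read-out is the zone of inhibition diameter in mm.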

[3] = tested on: Bacillus subtilis; test: Antibacterial activity against Bacillus subtilis MTCC 441 after 24 hrs; assay type: functional; settings: MTCC 441, 24 h; procedure, shortened: as §1
[4] = tested on: Candida albicans; test: Antifungal activity against Candida albicans MTCC 227 at 30 ug/ml after 48 hrs by cup-plate method; assay type: functional; settings: MTCC 227, 48 h, read-out: DIZ
Procedure, shortened: (§3)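 Cup-plate diffusion on Sabouraud's dextrose agar, incubated 48 h at 28 °C. Compounds in DMF, which also served as the control, with fluconazole as the reference standard.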

[5] = tested on: Bacillus subtilis; test: Antibacterial activity against Bacillus subtilis MTCC 441 at 10 ug/ml after 24 hrs by cup-plate method relative to ciprofloxacin; assay type: functional, organism-based
[6] = tested on: Escherichia coli; test: Antibacterial activity against Escherichia coli MTCC 443 at 100 ug/ml after 24 hrs by cup-plate method relative to ciprofloxacin; assay type: functional, organism-based
[7] = tested on: Aspergillus niger; test: Antifungal activity against Aspergillus niger MTCC 282 at 30 ug/ml after 48 hrs by cup-plate method; assay type: functional; settings: MTCC 282, 48 h, read-out: DIZ; procedure, shortened: as §3
[8] = tested on: Bacillus subtilis; test: Antibacterial activity against Bacillus subtilis MTCC 441 at 200 ug/ml after 24 hrs by cup-plate method; assay type: functional, organism-based; procedure, shortened: as §2
[9] = tested on: Streptomyces griseus; test: Antibacterial activity against Streptomyces griseus MTCC 1540 at 200 ug/ml after 24 hrs by cup-plate method; assay type: functional, organism-based; procedure, shortened: as §2
[10] = tested on: Bacillus subtilis; test: Antibacterial activity against Bacillus subtilis MTCC 441 at 500 ug/ml after 24 hrs by cup-plate method; assay type: functional, organism-based; procedure, shortened: as §2
[11] = tested on: Escherichia coli; test: Antibacterial activity against Escherichia coli MTCC 443 at 200 ug/ml after 24 hrs by cup-plate method; assay type: functional, organism-based; procedure, shortened: as §2
[12] = tested on: Streptomyces griseus; test: Antibacterial activity against Streptomyces griseus MTCC 1540 at 10 ug/ml after 24 hrs by cup-plate method relative to ciprofloxacin; assay type: functional, organism-based
[13] = tested on: Escherichia coli; test: Antibacterial activity against Escherichia coli MTCC 443 at 1 ug/ml after 24 hrs by cup-plate method; assay type: functional, organism-based; procedure, shortened: as §2
[14] = tested on: Escherichia coli; test: Antibacterial activity against Escherichia coli MTCC 443 at 10 ug/ml after 24 hrs by cup-plate method relative to ciprofloxacin; assay type: functional, organism-based
[15] = tested on: Streptomyces griseus; test: Antibacterial activity against Streptomyces griseus MTCC 1540 at 500 ug/ml after 24 hrs by cup-plate method; assay type: functional, organism-based; procedure, shortened: as §2
[16] = tested on: Escherichia coli; test: Antibacterial activity against Escherichia coli MTCC 443 at 500 ug/ml after 24 hrs by cup-plate method; assay type: functional, organism-based; procedure, shortened: as §2
[17] = tested on: Bacillus subtilis; test: Antibacterial activity against Bacillus subtilis MTCC 441 at 100 ug/ml after 24 hrs by cup-plate method relative to ciprofloxacin; assay type: functional, organism-based
[18] = tested on: Escherichia coli; test: Antibacterial activity against Escherichia coli MTCC 443 after 24 hrs; assay type: functional; settings: MTCC 443, 24 h; procedure, shortened: as §1
[19] = tested on: Streptomyces griseus; test: Antibacterial activity against Streptomyces griseus MTCC 1540 at 100 ug/ml after 24 hrs by cup-plate method; assay type: functional, organism-based; procedure, shortened: as §2
[20] = tested on: Streptomyces griseus; test: Antibacterial activity against Streptomyces griseus MTCC 1540 at 1 ug/ml after 24 hrs by cup-plate method; assay type: functional, organism-based; procedure, shortened: as §2
[21] = tested on: Bacillus subtilis; test: Antibacterial activity against Bacillus subtilis MTCC 441 at 10 ug/ml after 24 hrs by cup-plate method; assay type: functional, organism-based; procedure, shortened: as §2
[22] = tested on: Escherichia coli; test: Antibacterial activity against Escherichia coli MTCC 443 at 10 ug/ml after 24 hrs by cup-plate method; assay type: functional, organism-based; procedure, shortened: as §2
[23] = tested on: Streptomyces griseus; test: Antibacterial activity against Streptomyces griseus MTCC 1540 at 200 ug/ml after 24 hrs by cup-plate method relative to ciprofloxacin; assay type: functional, organism-based
[24] = tested on: Streptomyces griseus; test: Antibacterial activity against Streptomyces griseus MTCC 1540 at 10 ug/ml after 24 hrs by cup-plate method; assay type: functional, organism-based; procedure, shortened: as §2
[25] = tested on: Bacillus subtilis; test: Antibacterial activity against Bacillus subtilis MTCC 441 at 200 ug/ml after 24 hrs by cup-plate method relative to ciprofloxacin; assay type: functional, organism-based
[26] = tested on: Escherichia coli; test: Antibacterial activity against Escherichia coli MTCC 443 at 200 ug/ml after 24 hrs by cup-plate method relative to ciprofloxacin; assay type: functional, organism-based
[27] = tested on: Escherichia coli; test: Antibacterial activity against Escherichia coli MTCC 443 at 100 ug/ml after 24 hrs by cup-plate method; assay type: functional, organism-based; procedure, shortened: as §2
[28] = tested on: Bacillus subtilis; test: Antibacterial activity against Bacillus subtilis MTCC 441 at 100 ug/ml after 24 hrs by cup-plate method; assay type: functional, organism-based; procedure, shortened: as §2
[29] = tested on: Streptomyces griseus; test: Antibacterial activity against Streptomyces griseus MTCC 1540 at 100 ug/ml after 24 hrs by cup-plate method relative to ciprofloxacin; assay type: functional, organism-based

For `Sc1nnc(CCNc2nc3ccccc3s2)n1/N=C/c1ccccc1Cl`, the MIC [1] was 200 µg/mL (≈ 482 µM), the Activity [2] was “inactive” and the MIC [3] was 200 µg/mL (≈ 482 µM). The zone of inhibition at 30 µg/mL [4] was 22 mm, the Activity [5] was “Active” and the Activity [6] was “Active”. The zone of inhibition at 30 µg/mL [7] was 16 mm, the Activity [8] was “Active” and the Activity [9] was “Active”. The Activity [10] was “Active”, the Activity [11] was “Active” and the Activity [12] was “Active”. The Activity [13] was “inactive”, the Activity [14] was “Active” and the Activity [15] was “Active”. For the same molecule, the Activity [16] was “Active”, the Activity [17] was “inactive” and the MIC [18] was 200 µg/mL (≈ 482 µM). For the same molecule, the Activity [19] was “inactive” and the Activity [20] was “inactive”.
For `Sc1nnc(CCNc2nc3ccccc3s2)n1/N=C/c1ccccc1`, the MIC [1] was 500 µg/mL (≈ 1310 µM), the Activity [2] was “inactive” and the MIC [3] was 500 µg/mL (≈ 1310 µM). For the same molecule, the zone of inhibition at 30 µg/mL [4] was 22 mm, the Activity [6] was “inactive” and the zone of inhibition at 30 µg/mL [7] was 16 mm. The Activity [10] was “Active”, the Activity [21] was “inactive” and the Activity [13] was “inactive”. For the same molecule, the Activity [22] was “inactive”, the Activity [15] was “Active” and the Activity [23] was “Active”. The Activity [16] was “Active”, the Activity [17] was “inactive” and the Activity [24] was “inactive”. For the same molecule, the MIC [18] was 500 µg/mL (≈ 1310 µM), the Activity [25] was “Active” and the Activity [19] was “inactive”. The Activity [26] was “Active” and the Activity [20] was “inactive”.
With `O=C(O)c1cn(C2CC2)c2cc(N3CCNCC3)c(F)cc2c1=O` [CIPROFLOXACIN] the MIC [1] was 10 µg/mL (≈ 30.2 µM), the Activity [2] was “inactive” and the MIC [3] was 10 µg/mL (≈ 30.2 µM). For the same molecule, the Activity [27] was “Active”, the Activity [8] was “Active” and the Activity [9] was “Active”. For the same molecule, the Activity [10] was “Active”, the Activity [11] was “Active” and the Activity [21] was “Active”. The Activity [13] was “inactive”, the Activity [22] was “Active” and the Activity [15] was “Active”. The Activity [16] was “Active”, the Activity [28] was “Active” and the Activity [24] was “Active”. For the same molecule, the Activity [19] was “Active” and the Activity [20] was “inactive”.
In the case of `O=[N+]([O-])c1ccccc1/C=N/n1c(S)nnc1CCNc1nc2ccccc2s1`, the MIC [1] is reported as 200 µg/mL (≈ 470 µM), the Activity [29] is reported as “Active” and the Activity [2] is reported as “inactive”. The MIC [3] was 200 µg/mL (≈ 470 µM), the zone of inhibition at 30 µg/mL [4] was less than 10 mm and the Activity [5] was “inactive”. The Activity [6] was “Active”, the zone of inhibition at 30 µg/mL [7] was 10 mm and the Activity [8] was “Active”. For the same molecule, the Activity [9] was “Active”, the Activity [10] was “Active” and the Activity [11] was “Active”. The Activity [12] was “inactive”, the Activity [13] was “inactive” and the Activity [22] was “inactive”. The Activity [15] was “Active”, the Activity [16] was “Active” and the Activity [17] was “Active”. The MIC [18] was 200 µg/mL (≈ 470 µM) and the Activity [20] was “inactive”.
`CN(C)c1ccc(/C=N/n2c(S)nnc2CCNc2nc3ccccc3s2)cc1` was tested, and the MIC [1] was 100 µg/mL (≈ 236 µM), the Activity [2] was “inactive” and the MIC [3] was 100 µg/mL (≈ 236 µM). For the same molecule, the zone of inhibition at 30 µg/mL [4] was 16 mm, the Activity [27] was “Active” and the Activity [5] was “inactive”. For the same molecule, the zone of inhibition at 30 µg/mL [7] was 10 mm, the Activity [8] was “Active” and the Activity [9] was “Active”. For the same molecule, the Activity [10] was “Active”, the Activity [11] was “Active” and the Activity [13] was “inactive”. The Activity [14] was “Active”, the Activity [15] was “Active” and the Activity [16] was “Active”. For the same molecule, the Activity [28] was “Active”, the Activity [24] was “inactive” and the MIC [18] was 100 µg/mL (≈ 236 µM). For the same molecule, the Activity [19] was “Active” and the Activity [20] was “inactive”.
For `O=[N+]([O-])c1cccc(/C=N/n2c(S)nnc2CCNc2nc3ccccc3s2)c1`, the MIC [1] was 200 µg/mL (≈ 470 µM), the Activity [29] was “Active” and the Activity [2] was “inactive”. The MIC [3] was 200 µg/mL (≈ 470 µM), the zone of inhibition at 30 µg/mL [4] was 10 mm and the Activity [6] was “inactive”. For the same molecule, the zone of inhibition at 30 µg/mL [7] was less than 10 mm, the Activity [8] was “Active” and the Activity [9] was “Active”. The Activity [10] was “Active”, the Activity [11] was “Active” and the Activity [21] was “inactive”. The Activity [13] was “inactive”, the Activity [14] was “inactive” and the Activity [15] was “Active”. The Activity [16] was “Active”, the Activity [17] was “Active” and the Activity [24] was “inactive”. The MIC [18] was 200 µg/mL (≈ 470 µM) and the Activity [20] was “inactive”.
In the case of `Oc1ccc(/C=N/n2c(S)nnc2CCNc2nc3ccccc3s2)cc1`, the MIC [1] is reported as 100 µg/mL (≈ 252 µM), the Activity [2] is reported as “inactive” and the MIC [3] is reported as 100 µg/mL (≈ 252 µM). The zone of inhibition at 30 µg/mL [4] was 22 mm, the Activity [5] was “inactive” and the Activity [6] was “Active”. For the same molecule, the zone of inhibition at 30 µg/mL [7] was 10 mm, the Activity [8] was “Active” and the Activity [9] was “Active”. The Activity [10] was “Active”, the Activity [11] was “Active” and the Activity [12] was “inactive”. The Activity [13] was “inactive”, the Activity [14] was “inactive” and the Activity [15] was “Active”. The Activity [16] was “Active”, the Activity [28] was “Active” and the MIC [18] was 200 µg/mL (≈ 504 µM). The Activity [19] was “Active” and the Activity [20] was “inactive”.
With `OC(Cn1cncn1)(Cn1cncn1)c1ccc(F)cc1F` [FLUCONAZOLE] the zone of inhibition at 30 µg/mL [4] was 22 mm and the zone of inhibition at 30 µg/mL [7] was 22 mm.
With `COc1ccc(/C=N/n2c(S)nnc2CCNc2nc3ccccc3s2)cc1OC` the MIC [1] was 100 µg/mL (≈ 227 µM), the Activity [2] was “inactive” and the MIC [3] was 500 µg/mL (≈ 1130 µM). The zone of inhibition at 30 µg/mL [4] was 22 mm, the Activity [27] was “Active” and the zone of inhibition at 30 µg/mL [7] was 22 mm. For the same molecule, the Activity [9] was “Active”, the Activity [10] was “Active” and the Activity [11] was “Active”. For the same molecule, the Activity [21] was “inactive”, the Activity [13] was “inactive” and the Activity [22] was “inactive”. The Activity [15] was “Active”, the Activity [16] was “Active” and the Activity [17] was “inactive”. For the same molecule, the Activity [24] was “inactive”, the MIC [18] was 100 µg/mL (≈ 227 µM) and the Activity [25] was “Active”. For the same molecule, the Activity [19] was “Active” and the Activity [20] was “inactive”.
